Results taken from ChEMBL document CHEMBL1128217, “Synthesis, structure-affinity relationships, and biological activities of ligands binding to retinoic acid receptor subtypes” (J Med Chem, 1995).

Columns and labels:
F9 [1] = experiment: In vitro promotion of plasminogen activator secretion from F9 (murine teratocarcinoma) cells.; assay type: functional, cell-based; details: Mus musculus
How it was run: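 F9 murine teratocarcinoma cells grown in DMEM with 15% fetal bovine serum, exposed 3 days to a range of retinoid concentrations. Differentiation quantified by plasminogen activator secretion; AC50 (concentration giving half-maximal secretion) obtained by nonlinear regression.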

[2] = biological target: T1, Retinoic acid receptor beta (Homo sapiens, UniProt P10826); experiment: Binding affinity to retinoic acid receptor beta using [3H]CD 367 as radioligand
T1 sequence (P10826 whole entry): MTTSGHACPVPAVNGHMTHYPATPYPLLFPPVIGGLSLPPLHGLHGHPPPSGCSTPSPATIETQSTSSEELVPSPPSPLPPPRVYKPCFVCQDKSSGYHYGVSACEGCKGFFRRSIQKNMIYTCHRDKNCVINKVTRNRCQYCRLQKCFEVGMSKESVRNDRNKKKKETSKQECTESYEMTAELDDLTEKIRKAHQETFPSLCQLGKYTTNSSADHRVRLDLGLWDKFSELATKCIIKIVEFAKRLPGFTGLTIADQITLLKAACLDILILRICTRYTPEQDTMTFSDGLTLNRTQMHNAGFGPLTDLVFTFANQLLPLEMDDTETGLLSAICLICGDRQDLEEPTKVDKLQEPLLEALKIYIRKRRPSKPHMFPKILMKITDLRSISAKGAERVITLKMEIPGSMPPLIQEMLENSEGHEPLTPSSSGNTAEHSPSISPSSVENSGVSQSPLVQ

[3] = biological target: T2, Retinoic acid receptor alpha (Homo sapiens, UniProt P10276); experiment: Binding affinity to retinoic acid receptor alpha using [3H]CD 367 as radioligand
T2 sequence (P10276 whole entry): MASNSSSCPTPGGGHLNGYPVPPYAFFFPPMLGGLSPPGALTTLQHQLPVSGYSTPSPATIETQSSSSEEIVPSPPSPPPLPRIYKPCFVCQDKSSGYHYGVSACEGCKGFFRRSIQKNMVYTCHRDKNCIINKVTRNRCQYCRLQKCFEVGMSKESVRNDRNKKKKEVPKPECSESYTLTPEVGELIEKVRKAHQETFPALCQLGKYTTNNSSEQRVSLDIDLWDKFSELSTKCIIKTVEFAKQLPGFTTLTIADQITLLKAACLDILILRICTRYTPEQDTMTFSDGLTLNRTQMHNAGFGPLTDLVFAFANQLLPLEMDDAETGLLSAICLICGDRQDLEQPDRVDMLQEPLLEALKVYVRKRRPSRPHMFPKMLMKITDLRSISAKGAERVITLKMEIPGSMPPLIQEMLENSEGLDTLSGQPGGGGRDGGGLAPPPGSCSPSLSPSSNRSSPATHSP

[4] = biological target: T3, Retinoic acid receptor gamma (Homo sapiens, UniProt P13631); experiment: Binding affinity to retinoic acid receptor (RAR) gamma using [3H]CD 367 as radioligand
T3 sequence (P13631 whole entry): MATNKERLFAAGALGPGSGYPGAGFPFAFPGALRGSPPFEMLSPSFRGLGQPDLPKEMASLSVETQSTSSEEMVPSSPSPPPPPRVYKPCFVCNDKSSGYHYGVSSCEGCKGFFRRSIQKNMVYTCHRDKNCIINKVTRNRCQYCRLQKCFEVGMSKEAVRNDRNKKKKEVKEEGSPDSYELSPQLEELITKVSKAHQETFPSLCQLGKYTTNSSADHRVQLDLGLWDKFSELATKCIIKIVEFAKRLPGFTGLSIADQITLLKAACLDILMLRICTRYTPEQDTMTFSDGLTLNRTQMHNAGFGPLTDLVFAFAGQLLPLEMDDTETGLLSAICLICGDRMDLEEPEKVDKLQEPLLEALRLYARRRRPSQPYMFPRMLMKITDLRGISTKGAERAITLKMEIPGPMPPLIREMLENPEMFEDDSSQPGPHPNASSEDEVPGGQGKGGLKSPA

F9 [5] = experiment: Compound was evaluated for its inhibitory activity against F9 murine teratocarcinoma cell differentiation; NA=not active; assay type: functional, cell-based, Mus musculus
F9 [6] = experiment: Compound was evaluated for its inhibitory activity against F9 murine teratocarcinoma cell differentiation;NA=not active; assay type: functional, cell-based, Mus musculus
F9 [7] = experiment: Compound was evaluated for its inhibitory activity against F9 murine teratocarcinoma cell differentiation; assay type: functional, cell-based; details: Mus musculus

SMILES | Ki [2] | Ki [3] | Ki [4] | AC50 (F9 [1]) | AC50 (F9 [5]) | AC50 (F9 [6]) | IC50 (F9 [7]) | IC50 (F9 [6])
O=C(O)c1ccc2cc(-c3ccc(C(=O)O)c(C45CC6CC(CC(C6)C4)C5)c3)ccc2c1 | > 10000 nM | > 10000 nM | > 10000 nM | 2000 nM |  |  |  | 
O=C(O)c1ccc(/C=C/c2ccc(O)c(C34CC5CC(CC(C5)C3)C4)c2)cc1 | 70 nM | 610 nM | 20 nM | 1 nM |  |  |  | 
CC1(C)CCC(C)(C)c2cc(-c3ccc4cc(C(=O)O)ccc4c3)ccc21 | 13 nM | 580 nM | 40 nM | 15 nM |  |  |  | 
C/C(=C\c1ccc(C(=O)O)cc1)c1ccc2c(c1)C(C)(C)CCC2(C)C |  |  |  | 0.78 nM |  |  |  | 
COc1ccc(-c2ccc3cc(C(=O)O)ccc3c2)cc1C1(C)CCCCC1 | 26 nM | 1120 nM | 160 nM | 150 nM |  |  |  | 
C/C(=C\c1ccc(C(=O)O)cc1)c1ccc(O)c(C(C)(C)C)c1 | 105 nM | 834 nM | 85 nM |  |  | Not Active | 700 nM | 
COc1ccc(/C(C)=C/c2ccc(C(=O)O)cc2)cc1C1(C)CCCCC1 | 17 nM | 420 nM | 29 nM | 30 nM |  |  |  | 
O=C(O)c1ccc2cc(-c3ccc(CCCO)c(C45CC6CC(CC(C6)C4)C5)c3)ccc2c1 | 21 nM | 695 nM | 72 nM | 7.5 nM |  |  |  | 
CC1(C)CCC(C)(C)c2cc3cc(-c4ccc(C(=O)O)cc4)ccc3cc21 | 3 nM | 5.3 nM | 2 nM | 0.46 nM |  |  |  | 
C/C(=C\c1ccc(C(=O)O)cc1)c1ccc(O)c(C23CC4CC(CC(C4)C2)C3)c1 | 1240 nM | 1140 nM | 53 nM | 66 nM |  |  |  | 
CC(C)(C)c1cc(-c2ccc3cc(C(=O)O)ccc3c2)ccc1O | 3550 nM | > 10000 nM | 200 nM |  |  | Not Active |  | Not Active
COc1ccc(/C(C)=C/c2ccc(C(=O)O)cc2)cc1C(C)(C)C | 12 nM | 130 nM | 13 nM | 30 nM |  |  |  | 
O=C(O)c1ccc2cc(-c3ccc(O)c(C45CC6CC(CC(C6)C4)C5)c3)ccc2c1 [O-DEMETHYLATED ADAPALENE] | 2480 nM | 6500 nM |  | 33 nM |  |  |  | 
CC1=C(/C=C/C(C)=C/C=C/C(C)=C/C(=O)O)C(C)(C)CCC1 [TRETINOIN] |  |  |  | 200 nM |  |  |  | 

More lines, main results first:

Ki [2] | Ki [3] | Ki [4] | SMILES | AC50 (F9 [1]) | AC50 (F9 [5]) | AC50 (F9 [6]) | IC50 (F9 [7]) | IC50 (F9 [6])
34 nM | 1100 nM |  | COc1ccc(-c2ccc3cc(C(=O)O)ccc3c2)cc1C12CC3CC(CC(C3)C1)C2 | 37 nM |  |  |  | 
36 nM | 6500 nM | 426 nM | COc1ccc(-c2ccc3cc(C(=O)O)ccc3c2)cc1C(C)(C)C | 200 nM |  |  |  | 
105 nM | 460 nM | 95 nM | COc1ccc(/C(C)=C/c2ccc(C(=O)O)cc2)cc1C12CC3CC(CC(C3)C1)C2 | 100 nM |  |  |  | 
158 nM | > 10000 nM | 34 nM | O=C(O)c1ccc2cc(-c3ccc(CC(O)CO)c(C45CC6CC(CC(C6)C4)C5)c3)ccc2c1 (centres undefined) | 100 nM |  |  |  | 
89 nM | 5000 nM | 151 nM | O=C(O)c1ccc2cc(-c3ccc(OCC(O)CO)c(C45CC6CC(CC(C6)C4)C5)c3)ccc2c1 (centres undefined) | 83 nM |  |  |  | 
660 nM | > 10000 nM | 121 nM | CC1(c2cc(-c3ccc4cc(C(=O)O)ccc4c3)ccc2O)CCCCC1 | 175 nM |  |  |  | 
> 10000 nM | > 10000 nM | > 10000 nM | CCCCCCOc1ccc(-c2ccc3cc(C(=O)O)ccc3c2)cc1C12CC3CC(CC(C3)C1)C2 |  | Not Active |  |  | 
210 nM | 8500 nM | 860 nM | CC1(C)CCOc2ccc(-c3ccc4cc(C(=O)O)ccc4c3)cc21 | 300 nM |  |  |  | 
90 nM | 1060 nM | 27 nM | C/C(=C\c1ccc(C(=O)O)cc1)c1ccc(O)c(C2(C)CCCCC2)c1 | 300 nM |  |  |  | 
288 nM | > 10000 nM | 153 nM | O=C(O)c1ccc2cc(-c3ccc(C(O)CO)c(C45CC6CC(CC(C6)C4)C5)c3)ccc2c1 (centres undefined) | 73 nM |  |  |  | 
156 nM | > 10000 nM | 386 nM | O=C(O)c1ccc2cc(-c3ccc(CO)c(C45CC6CC(CC(C6)C4)C5)c3)ccc2c1 | 460 nM |  |  |  | 
